Test results as given in ChEMBL document CHEMBL1123402, “Saturated analogues of poison ivy allergens. Synthesis of trans,trans- and cis,trans-3-alkyl-1,2-cyclohexanediols and sensitizing properties in allergic contact dermatitis” (1986).
Several values for one entry are separate records, joined by “and”; a condition that tells them apart may be missing. Identical values can stand only once.

Key:
Cavia porcellus [1] = species: Cavia porcellus; assay: Allergic contact dermatitis in guinea pig at 7.6 umol (3 injections) and expressed as number of animals reading with a test intensity of 0.5; type: functional
How it was run: (§1)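 Guinea pigs sensitized with the alkylcyclohexanediol in Freund complete adjuvant (3-injection schedule per curator). Elicitation by open epicutaneous test of the dose in ethanol. Read at 48 h on a scale: 0 none, 0.5 slight partial erythema, 1 erythema over the whole area, 2 erythema plus swelling, 3 swelling well beyond the area. FCA-treated control groups of eight animals.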

Cavia porcellus [2] = species: Cavia porcellus; assay: Allergic contact dermatitis in guinea pig at 7.6 umol (3 injections) and expressed as number of animals reading with a test intensity of 0; type: functional; how it was run: as §1
Cavia porcellus [3] = species: Cavia porcellus; assay: Ability to induce allergic contact dermatitis in guinea pig at 3.8 umol (5 injections) and expressed as average skin reaction; type: functional
How it was run: (§2)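 Sensitization by the FCAT method with five injections: the first sensitization was boosted by two injections of alkylcyclohexanediol in Freund complete adjuvant 1 week after the first test. Open epicutaneous challenge used the stated dose in ethanol, read at 48 h on a 0–3 erythema/swelling scale. Irritation thresholds were set on FCA-injected controls, with groups of eight per experiment.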

Cavia porcellus [4] = species: Cavia porcellus; assay: Allergic contact dermatitis in guinea pig at 3.8 umol (5 injections) and expressed as number of animals reading with a test intensity of 1; type: functional; how it was run: as §2
Cavia porcellus [5] = species: Cavia porcellus; assay: Allergic contact dermatitis in guinea pig at 3.8 umol (5 injections) and expressed as number of animals reading with a test intensity of 2; type: functional; how it was run: as §2
Cavia porcellus [6] = species: Cavia porcellus; assay: Ability to induce allergic contact dermatitis in guinea pig at 7.6 umol (3 injections) and expressed as average skin reaction; type: functional; how it was run: as §1
Cavia porcellus [7] = species: Cavia porcellus; assay: Ability to induce allergic contact dermatitis in guinea pig at 3.8 umol (5 injections)of the compound and expressed as no. of positive animals out of 16; type: functional
Cavia porcellus [8] = species: Cavia porcellus; assay: Allergic contact dermatitis in guinea pig at 3.8 umol (3 injections) and expressed as number of animals reading with a test intensity of 1; type: functional; how it was run: as §1
Cavia porcellus [9] = species: Cavia porcellus; assay: Allergic contact dermatitis in guinea pig at 3.8 umol (5 injections) and expressed as number of animals reading with a test intensity of 0.5; type: functional; how it was run: as §2
Cavia porcellus [10] = species: Cavia porcellus; assay: Allergic contact dermatitis in guinea pig at 3.8 umol (3 injections) and expressed as number of animals reading with a test intensity of 2; type: functional; how it was run: as §1
Cavia porcellus [11] = species: Cavia porcellus; assay: Allergic contact dermatitis in guinea pig at 7.6 umol (5 injections) and expressed as number of animals reading with a test intensity of 0.5; type: functional; how it was run: as §2
Cavia porcellus [12] = species: Cavia porcellus; assay: Ability to induce allergic contact dermatitis in guinea pig at 3.8 umol (3 injections) and expressed as average skin reaction; type: functional; how it was run: as §1
Cavia porcellus [13] = species: Cavia porcellus; assay: Allergic contact dermatitis in guinea pig at 3.8 umol (3 injections) and expressed as number of animals reading with a test intensity of 0.5; type: functional; how it was run: as §1
Cavia porcellus [14] = species: Cavia porcellus; assay: Allergic contact dermatitis in guinea pig at 3.8 umol (5 injections) and expressed as number of animals reading with a test intensity of 0; type: functional; how it was run: as §2
Cavia porcellus [15] = species: Cavia porcellus; assay: Ability to induce allergic contact dermatitis in guinea pig at 7.6 umol (3 injections)of the compound and expressed as no. of positive animals out of 16; type: functional; how it was run: as §1
Cavia porcellus [16] = species: Cavia porcellus; assay: Allergic contact dermatitis in guinea pig at 7.6 umol (5 injections) and expressed as number of animals reading with a test intensity of 2; type: functional; how it was run: as §2
Cavia porcellus [17] = species: Cavia porcellus; assay: Allergic contact dermatitis in guinea pig at 3.8 umol (3 injections) and expressed as number of animals reading with a test intensity of 0; type: functional; how it was run: as §1
Cavia porcellus [18] = species: Cavia porcellus; assay: Allergic contact dermatitis in guinea pig at 7.6 umol (3 injections) and expressed as number of animals reading with a test intensity of 1; type: functional; how it was run: as §1
Cavia porcellus [19] = species: Cavia porcellus; assay: Ability to induce allergic contact dermatitis in guinea pig at 3.8 umol (3 injections)of the compound and expressed as no. of positive animals out of 16; type: functional; how it was run: as §1
Cavia porcellus [20] = species: Cavia porcellus; assay: Ability to induce allergic contact dermatitis in guinea pig at 7.6 umol (5 injections)of the compound and expressed as no. of positive animals out of 16; type: functional
Cavia porcellus [21] = species: Cavia porcellus; assay: Ability to induce allergic contact dermatitis in guinea pig at 7.6 umol (3 injections)of the compound and expressed as no. of positive animals out of 8; type: functional; how it was run: as §1
Cavia porcellus [22] = species: Cavia porcellus; assay: Ability to induce allergic contact dermatitis in guinea pig at 3.8 umol (5 injections) and expressed as no. of positive animals out of 8; type: functional; how it was run: as §2
Cavia porcellus [23] = species: Cavia porcellus; assay: Ability to induce allergic contact dermatitis in guinea pig at 3.8 umol (3 injections)of the compound and expressed as no. of positive animals out of 8; type: functional; how it was run: as §1
Cavia porcellus [24] = species: Cavia porcellus; assay: Allergic contact dermatitis in guinea pig at 7.6 umol (3 injections) and expressed as number of animals reading with a test intensity of 2; type: functional; how it was run: as §1
Cavia porcellus [25] = species: Cavia porcellus; assay: Allergic contact dermatitis in guinea pig at 14 umol (5 injections) and expressed as number of animals reading with a test intensity of 0; type: functional; how it was run: as §2
Cavia porcellus [26] = species: Cavia porcellus; assay: (§3) Allergic contact dermatitis in guinea pig at 7.6 umol (5 injections) and expressed as number of animals reading with a test intensity of 1; type: functional; how it was run: as §2
Cavia porcellus [27] = species: Cavia porcellus; assay: Allergic contact dermatitis in guinea pig at 14 umol (3 injections) and expressed as number of animals reading with a test intensity of 1; type: functional; how it was run: as §1
Cavia porcellus [28] = species: Cavia porcellus; assay: (§4) Ability to induce allergic contact dermatitis in guinea pig at 7.6 umol (5 injections) and expressed as average skin reaction; type: functional; how it was run: as §2
Cavia porcellus [29] = species: Cavia porcellus; assay: Allergic contact dermatitis in guinea pig at 7.6 umol (5 injections) and expressed as number of animals reading with a test intensity of 0; type: functional; how it was run: as §2
Cavia porcellus [30] = species: Cavia porcellus; assay: Allergic contact dermatitis in guinea pig at 14 umol (5 injections) and expressed as number of animals reading with a test intensity of 2; type: functional; how it was run: as §2
Cavia porcellus [31] = species: Cavia porcellus; assay: as §4; type: functional; how it was run: as §2; remark: listed apart in the source
Cavia porcellus [32] = species: Cavia porcellus; assay: Allergic contact dermatitis in guinea pig at 14 umol (5 injections) and expressed as number of animals reading with a test intensity of 1; type: functional; how it was run: as §2
Cavia porcellus [33] = species: Cavia porcellus; assay: Ability to induce allergic contact dermatitis in guinea pig at 14 umol (3 injections) and expressed as average skin reaction; type: functional; how it was run: as §1
Cavia porcellus [34] = species: Cavia porcellus; assay: Ability to induce allergic contact dermatitis in guinea pig at 3.8 umol (3 injections)of the compound and expressed as no. of positive animals out of 8
Cavia porcellus [35] = species: Cavia porcellus; assay: Ability to induce allergic contact dermatitis in guinea pig at 14 umol (5 injections)of the compound and expressed as no. of positive animals out of 8; type: functional; how it was run: as §2
Cavia porcellus [36] = species: Cavia porcellus; assay: Ability to induce allergic contact dermatitis in guinea pig at 3.8 umol (5 injections)of the compound and expressed as no. of positive animals out of 8; type: functional; how it was run: as §2
Cavia porcellus [37] = species: Cavia porcellus; assay: Allergic contact dermatitis in guinea pig at 14 umol (5 injections) and expressed as number of animals reading with a test intensity of 0.5; type: functional; how it was run: as §2
Cavia porcellus [38] = species: Cavia porcellus; assay: Allergic contact dermatitis in guinea pig at 14 umol (3 injections) and expressed as number of animals reading with a test intensity of 2; type: functional; how it was run: as §1
Cavia porcellus [39] = species: Cavia porcellus; assay: Allergic contact dermatitis in guinea pig at 14 umol (3 injections) and expressed as number of animals reading with a test intensity of 0.5; type: functional; how it was run: as §1
Cavia porcellus [40] = species: Cavia porcellus; assay: Ability to induce allergic contact dermatitis in guinea pig at 14 umol (5 injections) and expressed as average skin reaction; type: functional; how it was run: as §2
Cavia porcellus [41] = species: Cavia porcellus; assay: Allergic contact dermatitis in guinea pig at 14 umol (3 injections) and expressed as number of animals reading with a test intensity of 0; type: functional; how it was run: as §1
Cavia porcellus [42] = species: Cavia porcellus; assay: Ability to induce allergic contact dermatitis in guinea pig at 7.6 umol (5 injections)of the compound and expressed as no. of positive animals out of 8; type: functional; how it was run: as §2
Cavia porcellus [43] = species: Cavia porcellus; assay: Ability to induce allergic contact dermatitis in guinea pig at 14 umol (3 injections)of the compound and expressed as no. of positive animals out of 8; type: functional; how it was run: as §1
Cavia porcellus [44] = species: Cavia porcellus; assay: as §3; type: functional; how it was run: as §2; remark: listed apart in the source

| Compound | No. of animals (Cavia porcellus [1]) | No. of animals (Cavia porcellus [2]) | Average skin reaction (Cavia porcellus [3]) | No. of animals (Cavia porcellus [4]) | No. of animals (Cavia porcellus [5]) | Average skin reaction (Cavia porcellus [6]) | No. of animals (Cavia porcellus [8]) | No. of animals (Cavia porcellus [9]) | No. of animals (Cavia porcellus [10]) | No. of animals (Cavia porcellus [11]) | Average skin reaction (Cavia porcellus [12]) | No. of animals (Cavia porcellus [13]) | No. of animals (Cavia porcellus [14]) | No. of animals (Cavia porcellus [16]) | No. of animals (Cavia porcellus [17]) | No. of animals (Cavia porcellus [18]) | other results |
| --- | --- | --- | --- | --- | --- | --- | --- | --- | --- | --- | --- | --- | --- | --- | --- | --- | --- |
| CCCCCCCCCCCCCCC[C@H]1CCC[C@@H](O)[C@@H]1O | 2 | 2 | 0.8 | 9 | 1 | 0.8 | 4 | 4 | 0 | 2 and 1 | 0.5 | 8 | 2 | 0 | 4 | 12 | No. of positive animals (Cavia porcellus [7]): 14; No. of positive animals (Cavia porcellus [15]): 14; No. of positive animals (Cavia porcellus [19]): 12; No. of positive animals (Cavia porcellus [20]): 15 |
| CCCCCCCCCCCCCCC[C@H]1CCC[C@H](O)[C@@H]1O | 6 | 1 | 0.5 | 2 | 0 | 0.5 | 0 | 4 | 0 | 2 and 1 | 0.3 | 5 | 2 | 0 | 3 | 1 | No. of positive animals (Cavia porcellus [21]): 7; No. of positive animals (Cavia porcellus [22]): 6; No. of positive animals (Cavia porcellus [23]): 5; No. of animals (Cavia porcellus [24]): 0 |
| CCCCCCCCCC[C@H]1CCC[C@@H](O)[C@@H]1O | – | – | 0.5 | 2 | 0 | – | 1 | 4 | 0 | – | 0.3 | 3 | 2 | 0 | 4 | – | No. of animals (Cavia porcellus [25]): 1; No. of animals (Cavia porcellus [26]): 1; No. of animals (Cavia porcellus [27]): 2; Average skin reaction (Cavia porcellus [28]): 0.7; No. of animals (Cavia porcellus [29]): 2 and 1; No. of animals (Cavia porcellus [30]): 2; Average skin reaction (Cavia porcellus [31]): 0.5; No. of animals (Cavia porcellus [32]): 2; Average skin reaction (Cavia porcellus [33]): 0.9; No. of positive animals (Cavia porcellus [34]): 4; No. of positive animals (Cavia porcellus [35]): 7; No. of positive animals (Cavia porcellus [36]): 6; No. of animals (Cavia porcellus [37]): 3; No. of animals (Cavia porcellus [38]): 2; No. of animals (Cavia porcellus [39]): 2; Average skin reaction (Cavia porcellus [40]): 0.9; No. of animals (Cavia porcellus [41]): 2; No. of positive animals (Cavia porcellus [42]): 6 and 7; No. of positive animals (Cavia porcellus [43]): 6; No. of animals (Cavia porcellus [44]): 5 |
